# Experimental data taken from ChEMBL document CHEMBL4024771, “Optimization of Orally Bioavailable Enhancer of Zeste Homolog 2 (EZH2) Inhibitors Using Ligand and Property-Based Design Strategies: Identification of Development Candidate …” (J Med Chem, 2018).
# Calls of active or inactive are those of the source. No cut-off for these calls is given here.
# Columns and labels:
# [1] = target: Histone-lysine N-methyltransferase EZH2 (Homo sapiens, UniProt Q15910); assay: Inhibition of EZH2 in human KARPAS422 cells assessed as reduction in H3K27me3 level after 72 hrs by ELISA
# Chain of Histone-lysine N-methyltransferase EZH2 (Homo sapiens, UniProt Q15910) (Q15910 whole entry): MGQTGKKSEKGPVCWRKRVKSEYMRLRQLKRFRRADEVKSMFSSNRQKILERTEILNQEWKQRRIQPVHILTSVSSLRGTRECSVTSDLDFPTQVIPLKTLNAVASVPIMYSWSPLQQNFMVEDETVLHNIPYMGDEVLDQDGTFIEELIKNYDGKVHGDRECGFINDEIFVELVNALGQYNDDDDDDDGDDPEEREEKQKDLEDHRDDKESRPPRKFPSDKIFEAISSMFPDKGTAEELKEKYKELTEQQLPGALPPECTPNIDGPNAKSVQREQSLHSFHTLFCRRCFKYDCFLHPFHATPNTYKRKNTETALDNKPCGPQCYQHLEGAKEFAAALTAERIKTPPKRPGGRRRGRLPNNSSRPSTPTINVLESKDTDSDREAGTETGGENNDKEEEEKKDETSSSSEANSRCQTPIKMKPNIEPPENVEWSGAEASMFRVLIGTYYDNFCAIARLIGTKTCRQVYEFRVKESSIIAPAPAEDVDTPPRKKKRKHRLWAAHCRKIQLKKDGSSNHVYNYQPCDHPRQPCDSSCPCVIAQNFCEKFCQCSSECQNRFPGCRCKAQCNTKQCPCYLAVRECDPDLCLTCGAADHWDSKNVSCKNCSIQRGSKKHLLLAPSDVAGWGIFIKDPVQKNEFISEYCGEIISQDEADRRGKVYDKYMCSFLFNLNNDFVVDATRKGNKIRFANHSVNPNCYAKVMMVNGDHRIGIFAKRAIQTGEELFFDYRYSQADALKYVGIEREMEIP
# [2] = target: Histone-lysine N-methyltransferase EZH2 (Homo sapiens, UniProt Q15910, Y641N); assay: Inhibition of EZH2 Y641N mutant (unknown origin) using oligonucleosomes as substrate after 60 mins in presence of [3H]SAM by scintillation counting analysis
# Chain of Histone-lysine N-methyltransferase EZH2 (Homo sapiens, UniProt Q15910, Y641N) (Q15910 whole entry Y641N): as the sequence (Q15910 whole entry) above, with Y641N counted along it
# KARPAS-422 [3] = assay: Antiproliferative activity against human KARPAS422 cells after 72 hrs by resazurin assay; format: functional, cell-based; conditions: Homo sapiens, KARPAS-422, 72 h
# [4] = Kinetic solubility of the compound; format: physicochemical; conditions: read-out: Kinetic_solubility
# [5] = Thermodynamic solubility in water at 25 degC using crystalline form; format: physicochemical; conditions: read-out: Therm_solubility
# KARPAS-422 [6] = assay: Antitumor activity against human KARPAS422 cells harboring EZH2 Y641N mutant xenografted in mouse assessed as decrease in tumor regression at 100 mg/kg, sc qd measured 40 days post treatment termination on day 31; format: functional, organism-based
# Mus musculus [7] = assay: In vivo inhibition of EZH2 in mouse xenografted with human KARPAS422 cells harboring EZH2 Y641N mutant assessed as reduction in H3K27me3 level in tumor at 100 mg/kg, sc qd measured 4 hrs post last dose on day 9 relative to control; format: functional; conditions: KARPAS-422, sc
# Procedure, shortened: (§1)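 Mice bearing Karpas-422 (EZH2 Y641N) xenografts were dosed with crystalline suspension orally twice daily (7 h/17 h) or subcutaneously once daily. Tumors were collected on day 9, 4 h after the last dose, for H3K27me3 quantification.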
# Mus musculus [8] = assay: In vivo inhibition of EZH2 in mouse xenografted with human KARPAS422 cells harboring EZH2 Y641N mutant assessed as reduction in H3K27me3 level in tumor at 300 mg/kg, po bid measured 4 hrs post last dose on day 9 relative to control; format: functional; conditions: KARPAS-422, po; procedure, shortened: as §1
# Mus musculus [9] = assay: Time at which free plasma concentration stays above antiproliferative KARPAS422 cells IC90 level in mouse xenografted with human KARPAS422 cells at 300 mg/kg, po bid
# Mus musculus [10] = assay: Time at which free plasma concentration stays below antiproliferative KARPAS422 cells IC90 level in mouse xenografted with human KARPAS422 cells at 100 mg/kg, po bid
# [11] = Clearance in rat hepatocytes assessed per million cells; format: ADME, cell-based, Hepatocyte; conditions: read-out: CLH
# [12] = Clearance in rat at 2 mg/kg, iv; format: ADME, organism-based; conditions: in vivo
# Cytochrome P450 2C9 = Cytochrome P450 2C9 (Homo sapiens, UniProt P11712); assay: Inhibition of CYP2C9 (unknown origin); format: ADME
# Chain of Cytochrome P450 2C9 (P11712 whole entry): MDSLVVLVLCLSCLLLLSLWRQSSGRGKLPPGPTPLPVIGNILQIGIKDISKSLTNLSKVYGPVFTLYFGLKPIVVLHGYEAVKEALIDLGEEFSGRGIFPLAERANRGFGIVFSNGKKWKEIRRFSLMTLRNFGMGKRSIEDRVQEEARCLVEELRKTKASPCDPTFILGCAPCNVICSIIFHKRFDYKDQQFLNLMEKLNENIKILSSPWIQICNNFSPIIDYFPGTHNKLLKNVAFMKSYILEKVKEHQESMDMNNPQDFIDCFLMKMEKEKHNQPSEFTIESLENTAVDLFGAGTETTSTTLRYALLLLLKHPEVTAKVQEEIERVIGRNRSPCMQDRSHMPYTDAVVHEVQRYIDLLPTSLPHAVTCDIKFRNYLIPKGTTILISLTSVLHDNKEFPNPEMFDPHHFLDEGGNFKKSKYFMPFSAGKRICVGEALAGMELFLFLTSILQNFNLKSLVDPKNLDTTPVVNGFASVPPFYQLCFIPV
# Cytochrome P450 3A4 = Cytochrome P450 3A4 (Homo sapiens, UniProt P08684); assay: Inhibition of CYP3A4 (unknown origin); format: ADME
# Chain of Cytochrome P450 3A4 (P08684 whole entry): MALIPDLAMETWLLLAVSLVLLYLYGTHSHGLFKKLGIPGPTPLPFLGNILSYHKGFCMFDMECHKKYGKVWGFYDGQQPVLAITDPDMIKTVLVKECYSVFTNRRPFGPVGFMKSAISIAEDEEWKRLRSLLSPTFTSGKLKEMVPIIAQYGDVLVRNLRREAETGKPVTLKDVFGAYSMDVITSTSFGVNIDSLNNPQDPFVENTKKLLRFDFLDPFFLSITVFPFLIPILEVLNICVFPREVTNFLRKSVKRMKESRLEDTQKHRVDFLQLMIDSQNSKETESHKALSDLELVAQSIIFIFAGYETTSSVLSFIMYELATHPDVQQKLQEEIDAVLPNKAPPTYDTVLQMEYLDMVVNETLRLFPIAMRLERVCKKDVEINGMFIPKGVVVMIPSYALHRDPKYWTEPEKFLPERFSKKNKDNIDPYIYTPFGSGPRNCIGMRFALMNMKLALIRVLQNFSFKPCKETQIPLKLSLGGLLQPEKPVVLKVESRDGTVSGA
# Salmonella typhimurium = assay: Mutagenicity in Salmonella typhimurium by Ames assay; format: toxicity; conditions: salmonella enterica subsp. enterica serovar typhimurium
# [13] = Lipophilicity, log D of the compound at pH 7.4; conditions: buffer, pH 7.4, logD
# [14] = system: Histone-lysine N-methyltransferase EZH2 (Homo sapiens), Q15910 [Y641N]
# Chain of Histone-lysine N-methyltransferase EZH2 (Homo sapiens), Q15910 [Y641N] (Q15910 whole entry Y641N): as the sequence (Q15910 whole entry) above, with Y641N counted along it
# KARPAS-422 [15] = assay: Antitumor activity against human KARPAS422 cells harboring EZH2 Y641N mutant xenografted in mouse assessed as tumor regression at 100 mg/kg, sc qd measured 40 days post treatment termination on day 31
smiles,measurement,setting,value
COc1cc(C)[nH]c(=O)c1CN1CCc2c(Cl)cc([C@H](OC)C3COC3)c(Cl)c2C1=O [MEVROMETOSTAT],IC50,[1],4 nM
same,Ki,[2],< 0.1 nM
same,IC50,KARPAS-422 [3],6 nM
same,IC90,KARPAS-422 [3],60 nM
same,solubility kinetic,[4],538 µM
same,solubility thermodynamic,[5],315 µg/mL
same,Activity,KARPAS-422 [6],Active
same,inhibition in vivo at 100 mg/kg,Mus musculus [7],13.8%
same,inhibition in vivo at 300 mg/kg,Mus musculus [8],47.9%
same,Time,Mus musculus [9],24 h
same,Time,Mus musculus [10],7 to 24 h
same,hepatocyte CLint,[11],109 µL/min/1e6 cells
same,clearance,[12],70 mL/min/kg
same,IC50,Cytochrome P450 2C9,> 30000 nM
same,IC50,Cytochrome P450 3A4,> 30000 nM
same,Activity,Salmonella typhimurium,Non-Toxic
same,logD,[13],1.9
same,T1/2,[14],6 h
same,Activity,KARPAS-422 [15],Active
